Screens as filed in PubChem BioAssay.
LANA-H2B inh: blockers of LANA interaction with H2A/H2B – biochemical, FP readout, HTS, primary screen. cell-free LANA-H2A/H2B peptide, fluorescence polarization. inhibition, % (no concentration beside the values). 0.6% of 320,000 active; in the data active means inhibition mostly above about 10%, no sharp cut-off; inactive means mostly below about 6.7%
TAAR1 agonist: human TAAR1 agonists, primary screen, Fluo-8 calcium fluorescence, CHO RD-HGA16 cells | Trace amine-associated receptor 1 (Homo sapiens), Q96RJ0 | vehicle wells 0%, saturating PEA agonist 100% | activation, % at 3 µM | 0.99% of 360,000 active;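 active means activation above the mean activation of all test compounds in the run plus 3 SD, cut at about 38% in these data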
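Benchmarks: low control DMSO, high control PEA (EC100); System: CHO RD-HGA16 cells carrying human TAAR1 plus Gα16; Detection: Fluo-8 fluorescence, 5 s baseline then 140 s kinetic read; Schedule: 17-24 h plating, Fluo-8 75 min 37 °C, 30 min RT; Read-out basis: % activation from peak over basal fluorescence ratio, DMSO-to-PEA scaled.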
TAAR1 antagonist: human TAAR1 antagonists, primary screen, Fluo-8 calcium fluorescence, CHO RD-HGA16 cells; antagonist; inhibition, % at 3 µM; 1.5% of 360,000 active;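 active means inhibition above a per-plate cutoff, the mean inhibition of test compounds on that plate plus 3 SD, cut at about 49% in these data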
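System: RD-HGA16 CHO cells with stable hTAAR1 and Gα16 | Probe or stimulus: EC80 β-phenethylamine stimulus | Dosing: 3 µM, single point | Times: Dye loading 75 min at 37 °C, then 30 min room temperature | Measured by: Fluo-8 calcium-sensitive fluorescence | Read-out basis: % inhibition of agonist calcium response | Replicates: n of 1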
TRPN1 ag: zebrafish TRPN1 channel agonists, primary screen, cell-based, HEK293, calcium fluorescence; transient receptor potential cation channel N1 (TRPN1/NompC), Danio rerio; HEK293 zebrafish TRPN1-YFP, Fluo-8 calcium fluorescence; 100% = response to 87 µM carbachol; activation, % at 3 µM; 0.18% of 220,000 active; AID 1424, 2008;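 active means activation above its plate's cutoff, the mean activation of test wells on that plate plus 3 SD, cut at about 19% in these data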
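Assay system: Zebrafish TRPN1-YFP in HEK293 cells | Incubation: Dye loading 1 h at 37 °C, then 30 min room temperature | Measured by: Kinetic Fluo-8 fluorescence, ex 470-495, em 515-575 nm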
GPR7 antag: GPR7 receptor antagonists, primary screen, cell-based, fluorescence, single concentration; GPR7-expressing cells, fluorescence antagonist assay; 1.1% of 290,000 active; Neuropeptides B/W receptor type 1 (Homo sapiens), P48145; inhibition, % at 4.4 µM; in the data active means inhibition above about 16%, passing the limit was not always enough;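 further: cells stimulated with the agonist NPW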
TRPML3 ag: human TRPML3 channel agonists, primary screen, cell-based, HEK293 TRPML3-YFP, Fluo-8 calcium fluorescence, 3 µM. Mucolipin-3 (Homo sapiens), Q8TDD5. 100% = the carbachol control signal. activation, % at 3 µM. 0.29% of 220,000 active;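 active means activation above its plate's cutoff, the mean activation of the plate's test wells plus 3 SD, cut at about 12% in these data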
Target sequence (Q8TDD5 whole entry, looked up): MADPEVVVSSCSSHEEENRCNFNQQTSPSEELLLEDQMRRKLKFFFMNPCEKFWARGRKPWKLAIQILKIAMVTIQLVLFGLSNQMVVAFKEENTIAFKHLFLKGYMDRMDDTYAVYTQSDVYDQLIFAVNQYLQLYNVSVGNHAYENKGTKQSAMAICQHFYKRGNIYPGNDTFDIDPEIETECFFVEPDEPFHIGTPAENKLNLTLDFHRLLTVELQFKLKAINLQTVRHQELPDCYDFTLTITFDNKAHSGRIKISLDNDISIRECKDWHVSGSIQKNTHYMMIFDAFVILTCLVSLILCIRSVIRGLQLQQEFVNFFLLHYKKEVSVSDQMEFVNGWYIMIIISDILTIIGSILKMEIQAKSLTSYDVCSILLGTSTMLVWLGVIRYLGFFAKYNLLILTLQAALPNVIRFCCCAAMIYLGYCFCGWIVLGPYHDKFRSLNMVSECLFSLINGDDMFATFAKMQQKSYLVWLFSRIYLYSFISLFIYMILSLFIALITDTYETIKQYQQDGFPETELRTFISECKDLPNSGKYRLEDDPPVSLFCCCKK
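Test system: HEK293 cells stably carrying human TRPML3-YFP; Doses: single dose, 3 µM final nominal compound, 0.3% DMSO final; Schedule: dye loading 1 h 37 °C then 30 min ambient, 125 s read; Technique: Fluo-8 calcium fluorescence; Benchmarks: high control carbachol 87 µM, low control DMSO.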
A number is an active result; n = inactive; x = no result given; + = active, no number. Only some compounds are listed: those with a hit (about 3.4% of all), similar ones and a draw of the others.

SMILES	LANA-H2B inh	TAAR1 agonist	TAAR1 antagonist	TRPN1 ag	GPR7 antag	TRPML3 ag
Cc1cccc(Cn2c(N(C)CCO)nc3c2c(=O)[nH]c(=O)n3C)c1	14	n	n	n	n	n
COCCOC(=O)C1=C(C)N(c2ccccc2)C(=S)NC1c1ccccc1C(F)(F)F (stereo not given)	35	n	n	n	n	n
COc1ccc(CCCNC(=O)C2Cc3c(-c4ccc(NC(C)=O)cc4)ccnc3O2)cc1 (stereo not given)	x	n	n	x	x	x
CC(Sc1ccc(S(=O)(=O)N2CCOCC2)cn1)C(=O)Nc1ccc(Cl)cc1Cl (stereo not given)	24	n	n	x	x	x
CC(C)(C)c1ccc(C(=O)COC(=O)CN2C(=O)NC3(CCCC3)C2=O)cc1	n	n	n	x	n	x
Cc1cc(C)cc(NC(=O)Nc2ccccc2N2CCCCC2)c1	12	n	n	n	n	n
Cc1ccc(NC(=O)c2noc3c2CCCCC3)cc1	8.5	n	n	n	n	n
Cc1cc(NC(=O)CCC(=O)N(CC(=O)NC2CCCC2)c2ccccc2)no1	22	n	n	n	n	n
COc1ccccc1CNC(=O)c1cc(C2CC2)nc2c1cnn2C(C)C	n	n	n	x	x	x
CN(C)CCCNc1ncnc2c1cnn2Cc1ccccc1Cl	x	n	n	x	n	x
O=C(CCl)N(c1ccccc1)c1c[nH]c2ccccc12	n	n	n	n	n	n
O=C(NCc1ccccn1)c1cc(-c2ccc(-c3ccccc3)cc2)nc2ccccc12	n	n	51.1	n	n	n
COc1cccc2c(=O)cc(C)n(CC(=O)Nc3ccc(C)c(C)c3)c12	n	n	n	n	n	n
O=C(NCCc1ccccc1)C1CCC(=O)N(CCCN2CCCC2=O)C1 (stereo not given)	n	n	n	x	n	x
O=C(Nc1ccc(-n2cnnn2)cc1)C1CCCCC1	13.3	n	n	n	n	n
COC(=O)c1cc2c(c3c4cc(OC)ccc4n(S(=O)(=O)c4cccc(C)c4)c13)C(=O)N(Cc1ccc(C(F)(F)F)cc1)C2	x	n	n	x	x	x
CN(C)c1ccc(-c2ccnc3c2CC(C)(C(=O)NCCC(F)(F)F)O3)cc1 (stereo not given)	x	n	n	x	x	x
O=C(NC1=NCCS1)C1CCN(S(=O)(=O)c2ccccc2C(F)(F)F)CC1	n	n	n	x	x	x
Cc1ccc(CN2C(=O)CCC2(C)c2nnnn2-c2ccc3c(c2)OCCO3)cc1 (stereo not given)	x	n	n	x	x	x
COc1ccc(C2=CCCCCC2)cc1OC	x	n	n	x	x	x
N#Cc1ccc(S(=O)(=O)N2CCC(C(=O)Nc3cccc(C(=O)NC4CC4)c3)CC2)cc1	n	n	n	x	x	x
COc1cc(/C=C2\SC(=Nc3cccnc3)NC2=O)cc(OC)c1OC	27	n	n	n	n	n
CC(C)OC(=O)CC(=O)c1sc2nc3c(cc2c1N)CN(C)CC3	74.3	x	x	n	n	n
CCN(C(=O)COC(=O)/C=C/c1ccco1)C1CCCCC1	n	n	n	x	x	x
CC(C)S(=O)(=O)c1csc(NC(=O)Nc2ccc(Cl)cc2)c1	n	n	n	21.2	n	n
SMILES	LANA-H2B inh	TAAR1 agonist	TAAR1 antagonist	TRPN1 ag	GPR7 antag	TRPML3 ag
CCc1ccc(NC(=O)c2noc3c2CCCCC3)cc1	n	n	n	n	n	n
CCn1cc(/C=C(\NC(=O)c2ccc(OC)c(OC)c2)C(=O)NCCCN2CCOCC2)c2ccccc21	x	n	n	x	n	x
COc1ccc(NC(=O)c2ccc(NC(=O)CCS(=O)(=O)c3cccs3)cc2)cc1	n	n	53	x	n	x
CCOC(=O)c1c(C)[nH]c(C(=O)OCC(=O)NCc2ccco2)c1C	x	n	n	x	x	x
CCc1ccc(Nc2n[n+](-c3ccccc3)c(-c3cc(OC)c(OC)cc3Br)s2)cc1	n	n	n	x	n	x
CCN(CC)c1ccc(-c2sc(Nc3ccccc3)n[n+]2-c2ccc(F)cc2)cc1	n	49.3	n	x	n	x
Cc1nc(C(=O)Nc2ccc(F)cc2)nn1-c1ccc([N+](=O)[O-])cc1	12.4	n	n	n	n	n
CCCOC(=O)c1ccc(OCC(O)Cn2c(C)nc3ccccc32)cc1 (stereo not given)	x	n	54	n	n	n
O=C(N[C@H](C(=O)N1CCC[C@H]1C(=O)NCc1ccccc1)c1ccccc1)C1CCCC1	x	n	n	x	x	x
CCc1nc2ccc(C(=O)NCCCN(C)C)cn2c1N(CC)CCOC	x	n	n	x	x	x
O=C(CN1C(=O)CSc2ccc(S(=O)(=O)N3CCCCC3)cc21)NCc1ccccc1Cl	n	n	n	x	n	x
CNc1ccc2c3c(cccc13)C(=O)N(C)C2=O	88	157	n	x	n	x
C[C@]12CCC3c4ccc(OCC(=O)O)cc4CCC3C1CCC2=O (stereo not given in full)	n	n	n	n	22	n
OC(c1cc(-c2ccc(Cl)cc2)nc2ccccc12)C1CCCCN1 (stereo not given)	n	n	n	n	63	n
COc1ccc(-n2c(C)cc(/C=N/Nc3nc(N4CCOCC4)nc(N4CCOCC4)n3)c2C)cc1	n	n	50	n	n	n
CCN=C1NC(CCc2ccccc2)C(C(=O)OC)=C(C)N1Cc1ccccc1C(F)(F)F (stereo not given)	x	n	n	x	x	x
Oc1ccccc1/C=N/Nc1nccnc1Cl	n	41.5	n	n	n	n
O=C(CSc1ccc(-c2ccc3c(c2)OCO3)nn1)Nc1nccs1	n	n	n	n	n	n
Cc1ccc2oc(=O)c(/C=C(\O)c3ccco3)nc2c1	4.3	n	n	n	n	n
COc1cc(CNCc2ccc(OC)c(OC)c2OC)cc(OC)c1	36.8	n	n	n	n	n
CNC(=S)N1C2CCCC1CC(NC(=O)c1ccc(F)cc1)C2 (stereo not given)	n	n	n	x	n	x
O=C(c1cc(-c2ccncc2)nc2ccc(Br)cc12)N1CCN(Cc2ccc3c(c2)OCO3)CC1	n	n	61.8	n	n	n
